# From ChEMBL document CHEMBL3272325, “Structure-activity relationships of dimeric Catharanthus alkaloids. 1. Deacetylvinblastine amide (vindesine) sulfate” (J Med Chem, 1978)
# Assays:
# [1] = Acute toxicity in ip dosed mouse; type: organism-based; conditions: in vivo
# [2] = Antitumor activity against mouse Gardner lymphosarcoma cell allografted in mouse at 0.5 to 0.8 mg/kg/day, ip; type: functional; conditions: route intraperitoneal
# How it was run: (§1)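 Sulfate salts given ip on days 1-9 against ROS and GLS in mice; tumor growth scored as percent inhibition versus controls (+++ = 75-100%, ++ = 50-75%, ± = under 25%).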
# [3] = Antitumor activity against mouse Ridgeway osteogenic sarcoma cells allografted in mouse at 0.5 to 0.8 mg/kg/day, ip; type: functional; conditions: route intraperitoneal; how it was run: as §1
# [4] = Antitumor activity against mouse Ridgeway osteogenic sarcoma cells allografted in mouse at 0.5 to 0.7 mg/kg/day, ip; type: functional; conditions: route intraperitoneal; how it was run: as §1
# [5] = Antitumor activity against mouse Gardner lymphosarcoma cell allografted in mouse at 0.5 to 0.7 mg/kg/day, ip; type: functional; conditions: route intraperitoneal; how it was run: as §1
# [6] = system: B16; experiment: Antitumor activity against mouse B16 cells allografted in C57Bl/6 mouse assessed as increase in life span at 0.3 mg/kg/day, ip administered on day 5, 9 and 13 measured for 61 days relative to control; type: functional; conditions: route intraperitoneal
# How it was run: (§2)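 C57BL/6 mice implanted ip with 0.5 mL of B16 melanoma brei. Alkaloid sulfate salts given ip on days 1, 5, 9 or on days 5, 9, 13. Percent increase in life span measured against controls; experiment ended at 61 days.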
# [7] = system: P388; experiment: Antitumor activity against mouse P388 cells allografted in mouse assessed as increase in life span at 0.18 mg/kg/day, ip administered from day 1 to day 9 relative to untreated control; type: functional; conditions: route intraperitoneal
# How it was run: (§3)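 P388 ascites implanted ip in mice, 10 animals per group. Sulfate salts given ip either daily on days 1-9 or as a single dose on day 1. Median life span was calculated using all deaths and survivors. Percent increase in life span was taken over untreated controls. The highest nontoxic dose was noted.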
# [8] = system: B16; experiment: Antitumor activity against mouse B16 cells allografted in C57Bl/6 mouse assessed as increase in life span at 0.9 mg/kg/day, ip administered on day 1, 5 and 9 measured for 61 days relative to control; type: functional; conditions: route intraperitoneal; how it was run: as §2
# [9] = system: P388; experiment: Antitumor activity against mouse P388 cells allografted in mouse assessed as increase in life span at 1.8 mg/kg/day, ip after 1 day; type: functional; conditions: 24 h, route intraperitoneal; how it was run: as §3
# [10] = system: B16; experiment: Antitumor activity against mouse B16 cells allografted in C57Bl/6 mouse assessed as mean survival time at 0.6 mg/kg/day, ip administered on day 5, […] (reference value: 21.5 days); type: functional; conditions: route intraperitoneal
# [11] = system: B16; experiment: Antitumor activity against mouse B16 cells allografted in C57Bl/6 mouse assessed as mean survival time at 0.15 mg/kg/day, ip administered on day 5, […] (reference value: 21.5 days); type: functional; conditions: route intraperitoneal
# [12] = system: B16; experiment: Antitumor activity against mouse B16 cells allografted in C57Bl/6 mouse assessed as increase in life span at 0.6 mg/kg/day, ip administered on day 1, 5 and 9 measured for 61 days relative to control; type: functional; conditions: route intraperitoneal; how it was run: as §2
# [13] = system: B16; experiment: Antitumor activity against mouse B16 cells allografted in C57Bl/6 mouse assessed as increase in life span at 0.9 mg/kg/day, ip administered on day 5, 9 and 13 measured for 61 days relative to control; type: functional; conditions: route intraperitoneal; how it was run: as §2
# [14] = system: B16; experiment: Antitumor activity against mouse B16 cells allografted in C57Bl/6 mouse assessed as increase in life span at 0.15 mg/kg/day, ip administered on day 1, 5 and 9 measured for 61 days relative to control; type: functional; conditions: route intraperitoneal; how it was run: as §2
# [15] = system: P388; experiment: Antitumor activity against mouse P388 cells allografted in mouse assessed as increase in life span at 0.27 mg/kg/day, ip administered from day 1 to day 9 relative to untreated control; type: functional; conditions: route intraperitoneal; how it was run: as §3
# [16] = system: B16; experiment: Antitumor activity against mouse B16 cells allografted in C57Bl/6 mouse assessed as mean survival time at 0.3 mg/kg/day, ip administered on day 5, […] (reference value: 21.5 days); type: functional; conditions: route intraperitoneal
# [17] = system: B16; experiment: Antitumor activity against mouse B16 cells allografted in C57Bl/6 mouse assessed as increase in life span at 0.3 mg/kg/day, ip administered on day 1, 5 and 9 measured for 61 days relative to control; type: functional; conditions: route intraperitoneal; how it was run: as §2
# [18] = Antitumor activity against mouse Ridgeway osteogenic sarcoma cells allografted in mouse at 0.3 to 0.4 mg/kg/day, ip; type: functional; conditions: route intraperitoneal
# How it was run: (§4)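 Ridgeway osteogenic sarcoma and Gardner lymphosarcoma in mice, with sulfate salts given ip daily on days 1-9. Tumor growth inhibition versus controls scored in bands: +++ = 75-100%, ++ = 50-75%, ± = under 25%.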
# [19] = system: P388; experiment: Antitumor activity against mouse P388 cells allografted in mouse assessed as increase in life span at 9 mg/kg/day, ip after 1 day; type: functional; conditions: 24 h, route intraperitoneal; how it was run: as §3
# [20] = system: B16; experiment: Antitumor activity against mouse B16 cells allografted in C57Bl/6 mouse assessed as mean survival time at 0.9 mg/kg/day, ip administered on day 5, 9 and 13 (reference value: 21.5 days); conditions: route intraperitoneal
# [21] = system: B16; experiment: Antitumor activity against mouse B16 cells allografted in C57Bl/6 mouse assessed as mean survival time at 0.15 mg/kg/day, ip administered on day 1, 5 and 9 (reference value: 24.6 days); type: functional; conditions: route intraperitoneal
# [22] = system: B16; experiment: Antitumor activity against mouse B16 cells allografted in C57Bl/6 mouse assessed as increase in life span at 0.6 mg/kg/day, ip administered on day 5, 9 and 13 measured for 61 days relative to control; type: functional; conditions: route intraperitoneal; how it was run: as §2
# [23] = system: B16; experiment: Antitumor activity against mouse B16 cells allografted in C57Bl/6 mouse assessed as mean survival time at 1.2 mg/kg/day, ip administered on day 5, […] (reference value: 21.5 days); type: functional; conditions: route intraperitoneal
# [24] = system: B16; experiment: Antitumor activity against mouse B16 cells allografted in C57Bl/6 mouse assessed as mean survival time at 1.2 mg/kg/day, ip administered on day 1, 5 and 9 (reference value: 24.6 days); type: functional; conditions: route intraperitoneal
# [25] = Antitumor activity against mouse P1534(J) cells allografted in mouse assessed as tumor growth inhibition at 0.2 mg/kg/day, ip administered from day 1 to day 9 relative to unreated control; type: functional; conditions: P1534J, route intraperitoneal, read-out: TGI
# How it was run: (§5)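 P1534(J) leukemia implanted subcutaneously in mice. Sulfate salts given ip daily on days 1-9. Read-out was percent inhibition of tumor growth relative to untreated controls. The highest nontoxic dose was recorded.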
# [26] = system: P388; experiment: Antitumor activity against mouse P388 cells allografted in mouse assessed as increase in life span at 0.4 mg/kg/day, ip administered from day 1 to day 9 relative to untreated control; type: functional; conditions: route intraperitoneal; how it was run: as §3
# [27] = system: B16; experiment: Antitumor activity against mouse B16 cells allografted in C57Bl/6 mouse assessed as increase in life span at 1.2 mg/kg/day, ip administered on day 5, 9 and 13 measured for 61 days relative to control; type: functional; conditions: route intraperitoneal
# [28] = system: B16; experiment: Antitumor activity against mouse B16 cells allografted in C57Bl/6 mouse assessed as mean survival time at 0.9 mg/kg/day, ip administered on day 1, 5 and 9 (reference value: 24.6 days); type: functional; conditions: route intraperitoneal
# [29] = Toxicity in ip dosed mouse allografted with mouse p388 cells after 1 day; type: organism-based; conditions: in vivo, read-out: MNTD; how it was run: as §3
# [30] = system: P388; experiment: Antitumor activity against mouse P388 cells allografted in mouse assessed as increase in life span at 4 mg/kg/day, ip after 1 day; type: functional; conditions: 24 h, route intraperitoneal; how it was run: as §3
# [31] = Antitumor activity against mouse Gardner lymphosarcoma cell allografted in mouse at 0.3 to 0.4 mg/kg/day, ip; type: functional; conditions: route intraperitoneal; how it was run: as §4
# [32] = Antitumor activity against mouse P1534(J) cells allografted in mouse assessed as tumor growth inhibition at 0.1 mg/kg/day, ip administered from day 1 to day 9 relative to unreated control; type: functional; conditions: P1534J, route intraperitoneal, read-out: TGI; how it was run: as §5
# [33] = system: P388; experiment: Antitumor activity against mouse P388 cells allografted in mouse assessed as increase in life span at 0.6 mg/kg/day, ip administered from day 1 to day 9 relative to untreated control; type: functional; conditions: route intraperitoneal; how it was run: as §3
# [34] = Toxicity in ip dosed mouse allografted with mouse P1534(J) cells administered from day 1 to day 9; type: organism-based; conditions: in vivo, read-out: MNTD; how it was run: as §5
# [35] = Toxicity in ip dosed mouse allografted with mouse p388 cells administered from day 1 to day 9; type: organism-based; conditions: in vivo, read-out: MNTD; how it was run: as §3
# [36] = system: B16; experiment: Antitumor activity against mouse B16 cells allografted in C57Bl/6 mouse assessed as increase in life span at 1.2 mg/kg/day, ip administered on day 1, 5 and 9 measured for 61 days relative to control; type: functional; conditions: route intraperitoneal
# [37] = system: B16; experiment: Antitumor activity against mouse B16 cells allografted in C57Bl/6 mouse assessed as mean survival time at 0.6 mg/kg/day, ip administered on day 1, 5 and 9 (reference value: 24.6 days); type: functional; conditions: route intraperitoneal
# [38] = system: P388; experiment: Antitumor activity against mouse P388 cells allografted in mouse assessed as increase in life span at 1.7 mg/kg/day, ip after 1 day; type: functional; conditions: 24 h, route intraperitoneal; how it was run: as §3
# [39] = system: P388; experiment: Antitumor activity against mouse P388 cells allografted in mouse assessed as increase in life span at 6 mg/kg/day, ip after 1 day; type: functional; conditions: 24 h, route intraperitoneal; how it was run: as §3
# [40] = system: B16; experiment: Antitumor activity against mouse B16 cells allografted in C57Bl/6 mouse assessed as increase in life span at 0.15 mg/kg/day, ip administered on day 5, 9 and 13 measured for 61 days relative to control; type: functional; conditions: route intraperitoneal; how it was run: as §2
# [41] = system: B16; experiment: Antitumor activity against mouse B16 cells allografted in C57Bl/6 mouse assessed as mean survival time at 0.3 mg/kg/day, ip administered on day 1, 5 and 9 (reference value: 24.6 days); type: functional; conditions: route intraperitoneal
# [42] = system: Blood; experiment: Biodistribution in po dosed rat blood using [3H]-labeled drug relative to Iv dosing; type: ADME, organism-based; conditions: in vivo
smiles,measurement,setting,value
CC[C@]1(O)C[C@@H]2C[C@](C(=O)OC)(c3cc4c(cc3OC)N(C)[C@H]3[C@@](O)(C(N)=O)[C@H](O)[C@]5(CC)C=CCN6CC[C@]43[C@@H]65)c3[nH]c4ccccc4c3CC[N+]([O-])(C2)C1,LD50,[1],> 10 mg/kg
same,TGI,[2],25%
same,TGI,[3],25%
CC[C@]1(O)C[C@H]2CN(CCc3c([nH]c4ccccc34)[C@@](C(=O)OC)(c3cc4c(cc3OC)N(C)[C@H]3[C@@](O)(C(N)=O)[C@H](O)[C@]5(CC)CCCN6CC[C@]43[C@@H]65)C2)C1.O=S(=O)(O)O,TGI,[4],50%
same,TGI,[5],50%
CC[C@]1(O)C[C@H]2CN(CCc3c([nH]c4ccccc34)[C@@](C(=O)OC)(c3cc4c(cc3OC)N(C)[C@H]3[C@@](O)(C(=O)OC)[C@H](O)[C@]5(CC)C=CCN6CC[C@]43[C@@H]65)C2)C1.O=S(=O)(O)O,ILS at 0.3 mg/kg/day,[6],91%
same,ILS at 0.18 mg/kg/day,[7],136%
same,ILS at 0.9 mg/kg/day,[8],84%
same,ILS at 1.8 mg/kg/day,[9],159%
same,LD50,[1],5.8 mg/kg
same,MST,[10],41.1 days
same,MST,[11],33.7 days
same,ILS at 0.6 mg/kg/day,[12],109%
same,ILS at 0.9 mg/kg/day,[13],126%
same,ILS at 0.15 mg/kg/day,[14],71%
same,ILS at 0.27 mg/kg/day,[15],181%
same,MST,[16],41.1 days
same,ILS at 0.3 mg/kg/day,[17],100%
same,TGI,[18],50%
same,ILS at 9 mg/kg/day,[19],> 263%
same,MST,[20],48.7 days
same,MST,[21],42.1 days
same,ILS at 0.6 mg/kg/day,[22],91%
same,MST,[23],45.2 days
same,MST,[24],41.5 days
same,inhibition in vivo at 0.2 mg/kg/day,[25],96%
same,ILS at 0.4 mg/kg/day,[26],> 263%
same,ILS at 1.2 mg/kg/day,[27],110%
same,MST,[28],45.3 days
same,MTD at 24 h,[29],9 mg/kg/day
same,ILS at 4 mg/kg/day,[30],218%
same,TGI,[31],50%
same,inhibition in vivo at 0.1 mg/kg/day,[32],41%
same,ILS at 0.6 mg/kg/day,[33],> 263%
same,MTD,[34],0.2 mg/kg/day
same,MTD,[35],0.6 mg/kg/day
same,ILS at 1.2 mg/kg/day,[36],69%
same,MST,[37],51.5 days
same,ILS at 1.7 mg/kg/day,[38],154%
same,ILS at 6 mg/kg/day,[39],200%
same,ILS at 0.15 mg/kg/day,[40],57%
same,MST,[41],49.3 days
CC[C@]1(O)C[C@@H]2CN(CCc3c([nH]c4ccccc34)[C@@](C(=O)OC)(c3cc4c(cc3OC)N(C)[C@H]3[C@@](O)(C(N)=O)[C@H](O)[C@]5(CC)C=CCN6CC[C@]43[C@@H]65)C2)C1 [VINDESINE],Drug uptake,[42],1%
